Assay results as given in ChEMBL document CHEMBL2177027, “Exploring the directionality of 5-substitutions in a new series of 5-alkylaminopyrazolo[4,3-e]1,2,4-triazolo[1,5-c]pyrimidine as a strategy to design novel human a(3) adenosine receptor antagonists” (J Med Chem, 2012).

Assays:
[1] = Selectivity ratio of Ki for human adenosine A2A receptor expressed in CHO cell membrane to Ki for human adenosine A3 receptor expressed in CHO cell membrane; format: cell-based
Adenosine receptor A2b = biological target: T1, Adenosine receptor A2b (Homo sapiens, UniProt P29275); assay: Antagonist activity at human adenosine A2B receptor expressed in CHO cells assessed as NECA-induced adenylate cyclase activity; format: functional, cell-based
T1 sequence (P29275 whole entry): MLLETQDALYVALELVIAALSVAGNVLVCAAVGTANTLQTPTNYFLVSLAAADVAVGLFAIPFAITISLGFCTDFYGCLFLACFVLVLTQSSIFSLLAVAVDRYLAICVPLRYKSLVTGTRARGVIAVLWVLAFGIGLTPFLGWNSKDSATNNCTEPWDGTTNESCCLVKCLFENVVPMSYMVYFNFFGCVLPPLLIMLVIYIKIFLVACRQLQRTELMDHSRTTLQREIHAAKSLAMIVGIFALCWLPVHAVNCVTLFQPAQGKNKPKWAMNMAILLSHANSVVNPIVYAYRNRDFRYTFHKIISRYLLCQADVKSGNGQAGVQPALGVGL
Procedure, shortened: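 Membranes from stably transfected CHO cells made with a single high-speed spin of the homogenate. Incubated 20 min with about 150 000 cpm [α-³²P]ATP in mixture lacking EDTA and NaCl. IC50 taken from concentration-dependent inhibition of NECA-stimulated adenylyl cyclase using Hill equation.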

Adenosine receptor A3 = biological target: T2, Adenosine receptor A3 (Homo sapiens, UniProt P0DMS8); assay: Displacement of [3H]NECA from human adenosine A3 receptor expressed in CHO cell membrane; format: cell membranes
T2 sequence (P0DMS8 whole entry): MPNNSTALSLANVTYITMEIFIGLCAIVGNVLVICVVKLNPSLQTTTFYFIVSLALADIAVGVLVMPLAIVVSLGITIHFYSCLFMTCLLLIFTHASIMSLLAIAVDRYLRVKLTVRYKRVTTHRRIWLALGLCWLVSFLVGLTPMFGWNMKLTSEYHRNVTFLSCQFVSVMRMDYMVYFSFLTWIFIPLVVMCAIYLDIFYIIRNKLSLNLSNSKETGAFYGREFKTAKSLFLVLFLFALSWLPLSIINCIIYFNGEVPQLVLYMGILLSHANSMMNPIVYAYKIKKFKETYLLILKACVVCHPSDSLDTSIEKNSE
Procedure, shortened: (§1)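 CHO cells stably transfected with the human receptor subtype. Membranes were prepared by a 1000g spin to clear fragments and nuclei, then pelleted from the supernatant at 100 000g. Pellet was resuspended in the respective binding buffer, frozen in liquid nitrogen and stored until radioligand competition binding.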

Adenosine receptor A1 = biological target: T3, Adenosine receptor A1 (Homo sapiens, UniProt P30542); assay: Displacement of [3H]CCPA from human adenosine A1 receptor expressed in CHO cell membrane; format: cell membranes; procedure, shortened: as §1
T3 sequence (P30542 whole entry): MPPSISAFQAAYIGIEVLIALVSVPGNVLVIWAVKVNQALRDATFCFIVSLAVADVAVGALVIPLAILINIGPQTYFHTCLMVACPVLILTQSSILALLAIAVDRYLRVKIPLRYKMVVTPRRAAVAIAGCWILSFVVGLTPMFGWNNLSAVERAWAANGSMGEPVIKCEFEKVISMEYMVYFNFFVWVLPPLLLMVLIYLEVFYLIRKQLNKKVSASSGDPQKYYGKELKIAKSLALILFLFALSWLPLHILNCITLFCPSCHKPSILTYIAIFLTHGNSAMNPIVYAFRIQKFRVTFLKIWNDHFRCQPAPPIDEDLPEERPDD

[2] = biological target: Adenosine receptors; A1 & A3 (Homo sapiens) (UniProt P30542+P0DMS8); assay: Selectivity ratio of Ki for human adenosine A1 receptor expressed in CHO cell membrane to Ki for human adenosine A3 receptor expressed in CHO cell membrane; format: cell-based
Adenosine receptor A2a = Adenosine receptor A2a (Homo sapiens, UniProt P29274); assay: Displacement of [3H]NECA from human adenosine A2A receptor expressed in CHO cell membrane; format: cell membranes; procedure, shortened: as §1
[3] = Selectivity ratio of Ki for human adenosine A1 receptor expressed in CHO cell membrane to Ki for human adenosine A2A receptor expressed in CHO cell membrane; format: cell-based

Chain of Adenosine receptor A2a (P29274 whole entry): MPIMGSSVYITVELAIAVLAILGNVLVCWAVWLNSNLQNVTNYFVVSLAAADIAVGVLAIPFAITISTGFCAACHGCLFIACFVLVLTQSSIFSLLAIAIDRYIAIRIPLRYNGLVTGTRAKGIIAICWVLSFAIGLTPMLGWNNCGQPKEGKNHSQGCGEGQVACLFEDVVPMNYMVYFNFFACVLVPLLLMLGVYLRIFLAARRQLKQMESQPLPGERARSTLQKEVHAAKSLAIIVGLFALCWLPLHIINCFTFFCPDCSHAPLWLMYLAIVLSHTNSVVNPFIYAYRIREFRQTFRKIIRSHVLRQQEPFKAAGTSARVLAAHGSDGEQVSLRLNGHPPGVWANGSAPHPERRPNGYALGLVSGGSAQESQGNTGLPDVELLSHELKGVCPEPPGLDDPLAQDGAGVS

Row | Structure (SMILES) | Ki (Adenosine receptor A2b) | Ki (Adenosine receptor A3) | Ki (Adenosine receptor A1) | Ratio Ki [2] | Ki (Adenosine receptor A2a) | Ratio Ki [1] | Ratio Ki [3]
1 | CC(CCc1ccccc1)Nc1nc2nn(C)cc2c2nc(-c3ccco3)nn12 (stereo not drawn) | 5260 nM | 37.8 nM | 133 nM | 3.52 | 147 nM | 3.89 | 0.9
2 | Cn1cc2c(nc(NCc3ccc(F)cc3)n3nc(-c4ccco4)nc23)n1 | 3180 nM | 4.93 nM | 823 nM | 167 | 87.5 nM | 17.8 | 9.41
3 | Cn1cc2c(nc(NC(CO)CO)n3nc(-c4ccco4)nc23)n1 | > 10000 nM | 536 nM | 639 nM | 1.19 | 597 nM | 1.11 | 1.07
4 | Cn1cc2c(nc(NC3CC3)n3nc(-c4ccco4)nc23)n1 | 1750 nM | 69.3 nM | 208 nM | 3 | 113 nM | 1.63 | 1.84
5 | CN(Cc1ccccc1)c1nc2nn(C)cc2c2nc(-c3ccco3)nn12 | > 10000 nM | 18 nM | 566 nM | 31.4 | 1080 nM | 60 | 0.52
6 | CCCCCCC(C)Nc1nc2nn(C)cc2c2nc(-c3ccco3)nn12 (stereo not drawn) | > 10000 nM | 23.8 nM | 265 nM | 11.1 | 701 nM | 29.4 | 0.38
7 | Cn1cc2c(nc(NC3CCCCCC3)n3nc(-c4ccco4)nc23)n1 | 6590 nM | 15.4 nM | 223 nM | 14.5 | 336 nM | 21.8 | 0.66
8 | CCNc1nc2nn(C)cc2c2nc(-c3ccco3)nn12 | 2160 nM | 44.4 nM | 604 nM | 13.6 | 208 nM | 4.68 | 2.9
9 | Cn1cc2c(nc(NCc3ccc(Cl)cc3)n3nc(-c4ccco4)nc23)n1 | 2620 nM | 1.99 nM | 322 nM | 162 | 75.4 nM | 37.9 | 4.27
10 | Cn1cc2c(nc(NCc3ccc(-c4ccccc4)cc3)n3nc(-c4ccco4)nc23)n1 | > 10000 nM | 187 nM | 17500 nM | 93.6 | 593 nM | 3.17 | 29.5
11 | Cc1ccc(CNc2nc3nn(C)cc3c3nc(-c4ccco4)nn23)cc1 | 3940 nM | 1.07 nM | 538 nM | 503 | 117 nM | 109 | 4.6
12 | CC(O)CNc1nc2nn(C)cc2c2nc(-c3ccco3)nn12 (stereo not drawn) | > 3000 nM | 356 nM | 375 nM | 1.05 | 136 nM | 0.38 | 2.76
13 | Cn1cc2c(nc(NC3C4CC5CC(C4)CC3C5)n3nc(-c4ccco4)nc23)n1 (stereo not drawn) | > 10000 nM | 18.8 nM | 750 nM | 39.9 | 848 nM | 45.1 | 0.88
14 | Cn1cc2c(nc(NCc3ccc(C(F)(F)F)cc3)n3nc(-c4ccco4)nc23)n1 | > 3000 nM | 14.9 nM | 1230 nM | 82.5 | 245 nM | 16.4 | 5.02
15 | CC[C@H](C)Nc1nc2nn(C)cc2c2nc(-c3ccco3)nn12 | 2600 nM | 11 nM | 129 nM | 11.7 | 244 nM | 22.2 | 0.53
16 | CONc1nc2nn(C)cc2c2nc(-c3ccco3)nn12 | 8500 nM | 404 nM | 2750 nM | 6.81 | 185 nM | 0.46 | 14.9

Now from value to molecule, other results behind:

Row | Ki (Adenosine receptor A2b) | Ki (Adenosine receptor A3) | Ki (Adenosine receptor A1) | Ratio Ki [2] | Ki (Adenosine receptor A2a) | Structure (SMILES) | Ratio Ki [1] | Ratio Ki [3]
17 | > 10000 nM | 252 nM | 1040 nM | 4.13 | 251 nM | Cn1cc2c(nc(NCCCCO)n3nc(-c4ccco4)nc23)n1 | 1 | 4.14
18 | > 10000 nM | 37.8 nM | 3310 nM | 87.6 | > 30000 nM | Cn1cc2c(nc(NC34CC5CC(CC(C5)C3)C4)n3nc(-c4ccco4)nc23)n1 | > 794 | –
19 | > 10000 nM | 62.9 nM | 219 nM | 3.48 | 207 nM | CCC(CO)Nc1nc2nn(C)cc2c2nc(-c3ccco3)nn12 (stereo not drawn) | 3.29 | 1.06
20 | > 10000 nM | 394 nM | 4760 nM | 12.1 | 1030 nM | CN(C)c1nc2nn(C)cc2c2nc(-c3ccco3)nn12 | 2.61 | 4.62
21 | > 10000 nM | 15.5 nM | 484 nM | 31.2 | 279 nM | Cn1cc2c(nc(NC3CCCCCCC3)n3nc(-c4ccco4)nc23)n1 | 18 | 1.73
22 | 3880 nM | 37.6 nM | 1580 nM | 42 | 92.5 nM | COc1ccc(CCNc2nc3nn(C)cc3c3nc(-c4ccco4)nn23)cc1OC | 2.46 | 17.1
23 | > 10000 nM | 35.5 nM | 328 nM | 9.24 | 132 nM | Cn1cc2c(nc(N3CCCC3)n3nc(-c4ccco4)nc23)n1 | 3.72 | 2.48
24 | 12200 nM | 3.71 nM | 945 nM | 255 | 38.2 nM | C[C@@H](Nc1nc2nn(C)cc2c2nc(-c3ccco3)nn12)c1ccccc1 | 10.3 | 24.7
25 | 2650 nM | 7.68 nM | 80.1 nM | 10.4 | 130 nM | Cn1cc2c(nc(NC3CCCC3)n3nc(-c4ccco4)nc23)n1 | 16.9 | 0.62
26 | > 10000 nM | 136 nM | 525 nM | 3.86 | 124 nM | Cn1cc2c(nc(NCCCCCO)n3nc(-c4ccco4)nc23)n1 | 0.91 | 4.23
27 | 2110 nM | 63.4 nM | 1930 nM | 30.4 | 368 nM | CNc1nc2nn(C)cc2c2nc(-c3ccco3)nn12 | 5.8 | 5.24
28 | > 10000 nM | 1360 nM | 15000 nM | 11 | 6430 nM | CCN(CCO)c1nc2nn(C)cc2c2nc(-c3ccco3)nn12 | 4.73 | 2.33
29 | 3980 nM | 14.6 nM | 481 nM | 32.9 | 168 nM | CCCCCNc1nc2nn(C)cc2c2nc(-c3ccco3)nn12 | 11.5 | 2.86
30 | 7660 nM | 8.62 nM | 248 nM | 28.8 | 446 nM | CCCCCC(C)Nc1nc2nn(C)cc2c2nc(-c3ccco3)nn12 (stereo not drawn) | 51.7 | 0.56
31 | > 10000 nM | 5280 nM | > 30000 nM | > 5.68 | > 30000 nM | Cn1cc2c(n1)[nH]c(=O)n1nc(-c3ccco3)nc21 | > 5.68 | –
32 | > 10000 nM | 96.3 nM | 1450 nM | 15.1 | 798 nM | CCN(CC)c1nc2nn(C)cc2c2nc(-c3ccco3)nn12 | 8.29 | 1.82
33 | > 10000 nM | 822 nM | > 30000 nM | > 36.5 | > 30000 nM | COc1nc2nn(C)cc2c2nc(-c3ccco3)nn12 | > 36.5 | –
